OXTR potentiator: potentiators of human oxytocin receptor. 320,000 compounds, 0.061% hits. CHO-OTR cells, Fluo-8 calcium fluorescence, potentiator mode; 0% = oxytocin EC15, 100% = EC100. P30559. activation, % at 3 µM;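 active = activation above that plate's cutoff, the mean activation of tested compounds plus 3 SD, cut at about 6.6% in these data, passing the limit was not always enough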;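 also: 100% uses oxytocin at 75 nM as the full agonist control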
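Replication – single well per compound, singlicate · Assay system – CHO cell line stably expressing human OTR · Timing – 6 min pre-incubation, 100 s read · Measure – normalized max/min fluorescence ratio, % activation · Doses – 3.0 µM, one dose · Detection – Fluo-8 calcium dye fluorescence · Probe or stimulus – oxytocin near EC15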
OXTR agonist: agonists of human oxytocin receptor | CHO-OTR cells, Fluo-8 calcium fluorescence; normalized: DMSO 0%, oxytocin 100% | activation, % at 3 µM | P30559 | AID 2435 | 320,000 compounds, 0.32% hits;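 active = activation above the mean of all tested compounds plus 3 SD, cutoff set per screening run, cut at about 20% in these data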;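 also: peak over basal fluorescence ratio from a 100 s FLIPR kinetic read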
OX1R antag-1: antagonists of human orexin 1 receptor (OX1R). O43613. OX1R-expressing cells, FRET antagonist read-out. inhibition, % at 6.6 µM. 330,000 compounds, 1.8% hits. AID 485270; in the data active = inhibition mostly above about 38%, no sharp cut-off; inactive = mostly below about 40%;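 also: 0% = agonist challenge alone and 100% = reference antagonist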
Target sequence (O43613 whole entry, looked up): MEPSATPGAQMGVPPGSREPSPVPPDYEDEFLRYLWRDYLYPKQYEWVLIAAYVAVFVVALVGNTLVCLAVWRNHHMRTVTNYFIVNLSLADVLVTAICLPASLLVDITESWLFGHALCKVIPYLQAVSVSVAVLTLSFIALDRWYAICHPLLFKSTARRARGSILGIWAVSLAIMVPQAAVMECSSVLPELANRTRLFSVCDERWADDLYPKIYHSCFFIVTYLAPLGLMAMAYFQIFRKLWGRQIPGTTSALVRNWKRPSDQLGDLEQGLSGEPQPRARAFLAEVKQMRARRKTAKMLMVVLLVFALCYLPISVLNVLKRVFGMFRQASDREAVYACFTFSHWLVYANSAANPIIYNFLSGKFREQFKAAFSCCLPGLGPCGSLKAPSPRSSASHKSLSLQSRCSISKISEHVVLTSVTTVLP
V1R ag counter: V1a receptor agonism, counter-screen for OXTR agonists | P37288 | CHO-V1R cells, Fluo-8 calcium fluorescence, agonist mode; 0% DMSO, 100% 3 nM vasopressin | activation, % at 3 µM | 320,000 compounds, 0.25% hits | AID 2797;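 active = activation above the mean activation of all tested compounds plus 3 SD, per screening run, cut at about 20% in these data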;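 also: signal is peak over basal fluorescence ratio across a 100 second FLIPR read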
OX1R antag-2: antagonists of human orexin 1 receptor; O43613; CHO/OX1R cells, Fluo-8 calcium fluorescence, orexin A; inhibition, % at 5 µM; 330,000 compounds, 0.43% hits; AID 434989;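 active = inhibition above its plate's threshold, mean inhibition of all tested compounds on the plate plus 3 SD, cut at about 37% in these data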;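 also: 0% = orexin A challenge wells and 100% = SB-334867-A antagonist wells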
CHO parental Ca: signal in parental CHO cells, OX1R antagonist counter-screen | parental CHO-K1, ATP-induced calcium, Fluo-8 fluorescence | inhibition, % at 5.6 µM | 330,000 compounds, 0.63% hits;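 active = inhibition above that plate's mean sample inhibition plus 3 SD, cut at about 26% in these data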;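 also: 0% = ATP-challenged DMSO wells and 100% = DMSO wells without ATP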
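Test system: untransfected parental CHO cell line. Compound: one dose, 5.6 µM nominal. Detection: intracellular calcium via Fluo-8 no-wash fluorescent dye. Measure: % inhibition. Benchmarks: ATP-challenged DMSO wells low, unchallenged DMSO wells high.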
OX1R Fluo8 conf: confirmation of human orexin 1 receptor antagonists | inhibition, % at 5 µM | shares compounds with OX1R antag-2 | CHO/OX1R cells, orexin A calcium Fluo-8 fluorescence | AID 492963 | 1,100 compounds, 38% hits; in the data active = inhibition above about 29%;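 also: 0% = agonist challenge alone and 100% = reference antagonist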
CHO Ca triplic: signal in parental CHO cells, OX1R antagonist counter-screen; shares compounds with OX1R antag-2; 1,100 compounds, 9.3% hits; parental CHO-K1, ATP-induced calcium, Fluo-8 fluorescence; inhibition, % at 5.6 µM;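 active = inhibition above a per-plate limit, the mean inhibition of that plate's test compounds plus 3 SD, cut at about 25% in these data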;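 also: 0% = ATP challenge with DMSO and 100% = DMSO without ATP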
OX1R HTRF conf: OX1R (human) antagonism, HTRF confirmed; inhibition, % at 6.6 µM; AID 492964; OX1R-expressing cells, HTRF antagonist assay; shares compounds with OX1R antag-1; 1,800 compounds, 49% hits; in the data active = inhibition above about 55%;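 also: CHO cells expressing OX1R stimulated with orexin A at about EC80; 0% = agonist challenge alone and 100% = reference antagonist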
CHO-K1 HTRF cnt: counter-screen for OX1R antagonists: effect in parental CHO-K1 cells | shares compounds with OX1R antag-1 | HTRF counterscreen | inhibition, % at 6.6 µM | 1,800 compounds, 48% hits; in the data active = inhibition above about 17%;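 also: 0% = agonist challenge with vehicle and 100% = vehicle alone without agonist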
Starred values were filed as active, the others as inactive; . = not tested or not shown; + = active, no number; ! = a repeat was not active. An excerpt weighted towards active compounds, which were near 2.7% of everything screened.

SMILES | OXTR potentiator | OXTR agonist | OX1R antag-1 | V1R ag counter | OX1R antag-2 | CHO parental Ca | OX1R HTRF conf | CHO-K1 HTRF cnt | others
COC(=O)C1=C(c2ccccc2)C[C@@H]2CC[C@H]1N2C(=O)NCc1ccc(C(F)(F)F)cc1 | -8 | -1 | 40 | 0 | -9 | -22 | . | .
NC(C(=O)O)c1cc(=O)[nH]o1 (stereo not drawn) | -1 | 1 | 9 | 0 | 11 | -3 | . | .
C/C(=C\c1ccc(N(C)C)cc1)[N+](=O)[O-] | -7 | 7 | 35 | 6 | 7 | 8 | . | .
COc1cccc(CNCCc2c[nH]c3ccccc23)c1OC | -17 | 2 | 8 | 2 | -29 | -19 | . | .
Cn1c(O)c(N=Nc2ccc(S(=O)(=O)N3CCOCC3)cc2)c(=O)n(C)c1=O | 3 | 0 | 86* | 0 | 3 | -10 | 50 | 74*
FC(F)(F)c1ccccc1CCN1CCNCC1 | -6 | 3 | 4 | 0 | -5 | -9 | . | .
COC(=O)C1=C(c2ccc(F)cc2OCc2ccccc2)C[C@@H]2CC[C@H]1N2C(=O)NCCCOC(C)C | -4 | -2 | 3 | -1 | -19 | -28 | . | .
O=c1[nH]c(=S)[nH]c(O)c1N=Nc1ccc(S(=O)(=O)N2CCOCC2)cc1 | -3 | 0 | 140* | 0 | -13 | 8 | 49 | 65*
Nc1cc(Cl)c2nonc2c1[N+](=O)[O-] | -5 | -2 | 113* | -2 | 31 | 25 | 85* | 85*
O=c1[nH]c(O)c(N=Nc2cccc(S(=O)(=O)N3CCOCC3)c2)c(=O)[nH]1 | -8 | 0 | 88* | 0 | -5 | 0 | 55* | 79*
Cc1c(N=Nc2c(O)[nH]c(=O)[nH]c2=O)c(=O)n(-c2ccccc2)n1C | 2 | 1 | 35 | 1 | 4 | -10 | . | .
Cn1cc(/C=C2\C(=O)NC(=O)N(c3ccccc3)C2=O)c2ccccc21 | -9 | 0 | 9 | 0 | 54* | 0 | . | . | OX1R Fluo8 conf=-5;CHO Ca triplic=-5
CN1CC=C(/C=C/c2ccc(-c3ccccc3)cc2)CC1 | -19 | 14 | -1 | 12 | 20 | 22 | . | .
COC(=O)C1=C(c2ccccc2OCc2ccccc2)C[C@@H]2CC[C@H]1N2C(=O)NCCCOC(C)C | -4 | -2 | 13 | -1 | -8 | -26 | . | .
O=[N+]([O-])c1ccc(NCc2ccc(Cl)cc2)c2ccncc12 | 0 | 2 | 5 | 4 | -18 | -22 | . | .
Nc1ccc2nonc2c1[N+](=O)[O-] | -9 | 17 | 83* | 15 | -5 | 2 | 48 | 91*
COC(=O)C1=C(c2ccc(F)cc2F)C[C@@H]2CC[C@H]1N2C(=O)NCCOc1ccc(OC)cc1 | -4 | -1 | 15 | 0 | -1 | -33 | . | .
CN(C)P1(N(C)C)=Nc2c(c(N)nn2C)C(c2ccccc2)=N1 | 0 | 0 | 18 | -1 | 89* | -10 | . | . | OX1R Fluo8 conf=3;CHO Ca triplic=2
O=c1[nH]c(O)c(C=Nc2ccccc2[N+](=O)[O-])c(=O)[nH]1 | -6 | 0 | 18 | 2 | -17 | -7 | . | .
Cc1ccc(C)c(NP(=O)(Oc2ccccc2)Oc2ccccc2)c1 | -5 | 3 | 42* | 3 | 81* | 14 | 58* | 13 | OX1R Fluo8 conf=12;CHO Ca triplic=-14
CCCN(CC1CC1)CC(O)c1ccccc1 (stereo not drawn) | -6 | 0 | -10 | 1 | -7 | -3 | . | .
CN1C(=O)C(=Cc2ccc(N3CCOCC3)o2)C(=O)N(C)C1=O | -5 | 9 | 123* | 8 | -8 | -1 | 65* | 90*
O=C1C(=O)c2ccccc2-c2ccccc21 | -14 | -1 | 106* | 1 | 4 | -18 | 61* | 29*
O=[N+]([O-])c1ccc(N2CCCC2)c2ccncc12 | -9 | 7 | 87* | 4 | -16 | -3 | 44 | 69*
Cc1nn(Cc2ccccc2)c(Cl)c1C(=O)NC1CCCc2ccccc21 (stereo not drawn) | -12 | -2 | 21 | -1 | -34 | -24 | . | .
O=c1[nH]c(O)c(N=Nc2cc([N+](=O)[O-])ccc2O)c(=O)[nH]1 | -7 | 3 | + | 3 | -5 | 4 | 71* | 93*
CCOc1cc(CNCCc2c[nH]c3ccccc23)cc(Cl)c1OC | -24 | 8 | 105* | 6 | -37 | -17 | 17 | 3
CCc1cc(=O)oc2c(C)c(OCC(=O)N3C[C@H]4C[C@@H](C3)c3cccc(=O)n3C4)ccc12 | 0 | 0 | 9 | 0 | -11 | -7 | . | .
O=c1[nH]c(O)c(N=Nc2cc(C(F)(F)F)ccc2Cl)c(=O)[nH]1 | -10 | -2 | 35 | -2 | -22 | -10 | . | .
CC[C@@H](CO)NC(=O)[C@@H]1C=C2c3cccc4c3c(cn4C)C[C@H]2N(C)C1 | 6 | 0 | 84*! | 1 | 1 | 0 | 20 | 19*

Screening data: PubChem, The Scripps Research Institute Molecular Screening Center
